Published values from different studies.
Compare with care: the assays were run in different laboratories.
Target: Platelet-derived growth factor receptor alpha (PDGFRA, Homo sapiens, UniProt P16234)

SMILES | assay | conditions | remaining binding
O=C(NCCCN1CCOCC1)c1ccc(Nc2ncc(Cl)c(-c3ccc(Cl)s3)n2)cc1 | binding, competition with immobilised ligand | 1 µM | 10%
COc1cc(-c2cn(C3CCc4ccccc4N(CC(F)(F)F)C3=O)nn2)ccc1-n1ccc(C)n1 (centres unmarked) | cell-free assay, competition with immobilised ligand | 1 µM | 88%
C=CC(=O)N1CCC(C(=O)NCC(=O)N2CCN(c3nc(-c4cnc(N)nc4C(F)F)nc(N4CCOCC4)n3)CC2)CC1 | binding, competition with immobilised ligand | 1 µM | 91%
CCN1CCN(Cc2ccc(C(=O)Nc3ccc(C)c(Oc4ccc5c(c4)CC(=O)N5)c3)cc2C(F)(F)F)CC1 | binding, competition with immobilised ligand | 1 µM | 100%
CC(C)(O)c1cncc(-c2nc3ccc(F)cc3n2C2CC2)c1 | cell-free assay, competition with immobilised ligand | 1 µM | 100%
CN(C)c1nccc(-c2cnc3ncccn23)n1 | binding | 1 µM | 78%
COc1cnc(Nc2cccc(S(N)(=O)=O)c2)nc1N1CCN(c2ccccc2)CC1 | binding, competition with immobilised ligand | 1 µM | 85%
C[C@@H](c1ccc(-n2cnc3c(N)ncnc32)cc1)N1CCc2nn(C)c(Cc3ccccc3)c2C1=O | binding, competition with immobilised ligand | 0.1 µM | 20%
COc1ccnn2ncc(-c3ccnc(N(C)C)n3)c12 | binding | 1 µM | 74%
COC(=O)Nc1nc2ccc(C(=O)c3ccccc3)cc2[nH]1 | cell-free assay, competition with immobilised ligand | 10 µM | 7.8%
O=C(c1ccc(Nc2nccc(-c3cc4ccccc4s3)n2)cc1)N1CCC(N2CCCC2)CC1 | binding, competition with immobilised ligand | 1 µM | 52%
CNC(=O)[C@@H]1CC[C@@H](n2c(-c3ccc4cnccc4c3)nc3ccc(C(=O)NCc4cccc(C(N)=O)c4)cc32)C1 | binding, competition with immobilised ligand | 1 µM | 100%
C[C@@H]1CN(c2ccc3ncc(-c4ccc5[nH]nc(C6CC6)c5c4)n3n2)C[C@H](C)O1 | binding, competition with immobilised ligand | 50 nM | 81%
CSc1cccnc1N1CCN(Cc2nc3ccccc3[nH]2)CC1 | cell-free assay, competition with immobilised ligand | 1 µM | 89%
N[C@@H]1CCN(c2nccc(-c3cnn4ncccc34)n2)C1 | binding | 1 µM | 100%
O=C(Nc1c[nH]nc1C(=O)NC1CCNCC1)c1cc(F)cc(F)c1 | binding, competition with immobilised ligand | 1 µM | 83%
Cc1cc(C)c(-n2ccn3nc(-c4cccnc4)cc23)cc1NC(=O)c1cc(C#N)cc(S(F)(F)(F)(F)F)c1 | cell-free assay, competition with immobilised ligand | 0.1 µM | 67.4%
C[C@@H]1CCN(c2nccc(-c3cnn4ncccc34)n2)C1 | binding | 1 µM | 81%
CC1=C(C#N)C(c2ccc3c(c2)c(NC(=O)c2ccccc2C)nn3C)C(C#N)=C(C)N1 | cell-free assay, competition with immobilised ligand | 1 µM | 86%
COc1ncc2cc3ccccc3nc2c1C#N | cell-free assay, competition with immobilised ligand | 5 µM | 83%
COc1cccc(CNC(=O)c2nc3scc(COCc4ccc(C(=O)O)cc4)c3c(=O)[nH]2)c1 | cell-free assay, competition with immobilised ligand | 1 µM | 56.3%
CN(c1nccc(-c2cnn3ncccc23)n1)C1CC1 | binding | 1 µM | 100%
COCCOc1nc(-c2ccc(Cl)nc2)nc2c1CN(C(=O)c1ncn3ccccc13)CC2 | cell-free assay, competition with immobilised ligand | 0.1 µM | 100%
Cc1cnn2ncc(-c3ccnc(N(C)C)n3)c2c1 | binding | 1 µM | 97%
CCS(=O)(=O)c1cc2cc(C[C@@](O)(CC(C)(C)c3ccc(F)cc3C(N)=O)C(F)(F)F)[nH]c2cn1 | cell-free assay, competition with immobilised ligand | 1 µM | 99%
O=C(NCCCN1CCOCC1)c1ccc(Nc2nccc(-c3cc4ccccc4s3)n2)cc1 | binding, competition with immobilised ligand | 1 µM | 64%
